In ChEMBL document CHEMBL2390889, “Synthesis and anticancer activity of acyl thioureas bearing pyrazole moiety” (2013):

How the values were obtained:
Type in all cases: functional
HepG2 [1] = test: Anticancer activity against human HepG2 cells assessed as viable cells at 10^-4 M after 24 hrs by XTT assay relative to control; conditions: HepG2, 24 h, read-out: Activity
Procedure, shortened: (§1)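 DLD-1, HepG2 and Jurkat cells were grown in low-glucose DMEM with 10% FBS, 1% L-glutamine, 100 IU/mL penicillin and streptomycin at 37 °C under 5% CO2. They were seeded at 10 × 10^4 cells/well and treated with a 10-fold dilution series from 10^-4 to 10^-8 M for 24 or 48 h. XTT was then added, absorbance read at 450 nm after 4 h, and viability expressed as % of untreated control (set to 100%).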

DLD-1 [2] = test: Anticancer activity against human DLD1 cells assessed as viable cells at 10^-5 M after 24 hrs by XTT assay relative to control; conditions: DLD-1, 24 h, read-out: Activity; procedure, shortened: as §1
Jurkat [3] = test: Anticancer activity against human Jurkat cells assessed as viable cells at 10^-5 M after 48 hrs by XTT assay relative to control; conditions: read-out: Activity; procedure, shortened: as §1
HepG2 [4] = test: Anticancer activity against human HepG2 cells assessed as viable cells at 10^-5 M after 24 hrs by XTT assay relative to control; conditions: HepG2, 24 h, read-out: Activity; procedure, shortened: as §1
DLD-1 [5] = test: Anticancer activity against human DLD1 cells assessed as viable cells at 10^-4 M after 48 hrs by XTT assay relative to control; conditions: DLD-1, 48 h, read-out: Activity; procedure, shortened: as §1
Jurkat [6] = test: Anticancer activity against human Jurkat cells assessed as viable cells at 10^-4 M after 48 hrs by XTT assay relative to control; conditions: read-out: Activity; procedure, shortened: as §1
HepG2 [7] = test: Anticancer activity against human HepG2 cells assessed as viable cells at 10^-5 M after 48 hrs by XTT assay relative to control; conditions: HepG2, 48 h, read-out: Activity; procedure, shortened: as §1
Jurkat [8] = test: Anticancer activity against human Jurkat cells assessed as viable cells at 10^-5 M after 24 hrs by XTT assay relative to control; conditions: read-out: Activity; procedure, shortened: as §1
Jurkat [9] = test: Anticancer activity against human Jurkat cells assessed as viable cells at 10^-4 M after 24 hrs by XTT assay relative to control; conditions: read-out: Activity; procedure, shortened: as §1
DLD-1 [10] = test: Anticancer activity against human DLD1 cells assessed as viable cells at 10^-5 M after 48 hrs by XTT assay relative to control; conditions: DLD-1, 48 h, read-out: Activity; procedure, shortened: as §1
HepG2 [11] = test: Anticancer activity against human HepG2 cells assessed as viable cells at 10^-4 M after 48 hrs by XTT assay relative to control; conditions: HepG2, 48 h, read-out: Activity; procedure, shortened: as §1
DLD-1 [12] = test: Anticancer activity against human DLD1 cells assessed as viable cells at 10^-4 M after 24 hrs by XTT assay relative to control; conditions: DLD-1, 24 h, read-out: Activity; procedure, shortened: as §1

Compound | viability at 100 µM (HepG2 [1]) | viability at 10 µM (DLD-1 [2]) | viability at 10 µM (Jurkat [3]) | viability at 10 µM (HepG2 [4]) | viability at 100 µM (DLD-1 [5]) | viability at 100 µM (Jurkat [6]) | viability at 10 µM (HepG2 [7]) | viability at 10 µM (Jurkat [8]) | viability at 100 µM (Jurkat [9]) | viability at 10 µM (DLD-1 [10]) | viability at 100 µM (HepG2 [11]) | viability at 100 µM (DLD-1 [12])
O=C(NC(=S)Nc1ccc(F)cc1)c1nn(-c2ccccc2)c(-c2ccccc2)c1C(=O)c1ccccc1 | 50.1% | 75.1% | 47.8% | 54.2% | 51.5% | 67.6% | 30.1% | 100% | 100% | 60.2% | 23.6% | 62.5%
O=C(NC(=S)Nc1ccc(Cl)cc1)c1nn(-c2ccccc2)c(-c2ccccc2)c1C(=O)c1ccccc1 | 49.5% | 73.3% | 90% | 53.7% | 49.2% | 24.2% | 24.9% | 56.3% | 57.3% | 55.2% | 24.8% | 60.5%
O=C(NC(=S)Nc1cccc2ccccc12)c1nn(-c2ccccc2)c(-c2ccccc2)c1C(=O)c1ccccc1 | 78.7% | 82.2% | 14.5% | 85.5% | 70.6% | 8.24% | 51.2% | 46% | 36.4% | 75.5% | 49.9% | 74.2%
Cc1ccccc1NC(=S)NC(=O)c1nn(-c2ccccc2)c(-c2ccccc2)c1C(=O)c1ccccc1 | 29.1% | 63.2% | 51.2% | 33.3% | 41.3% | 76.6% | 22.8% | 100% | 100% | 45.6% | 20.8% | 55.3%
O=C(NC(=S)Nc1ccccc1)c1nn(-c2ccccc2)c(-c2ccccc2)c1C(=O)c1ccccc1 | 38.2% | 75.5% | 67.6% | 42.1% | 60.6% | 6% | 23.7% | 30% | 23.3% | 55.4% | 21.8% | 71.3%
